Activity and IC50 data for two molecules are collected here from ChEMBL document CHEMBL5252538, “β-Lactam analogues of combretastatin A-4 prevent metabolic inactivation by glucuronidation in chemoresistant HT-29 colon cancer cells” (Eur J Med Chem, 2017).

Active and inactive are the calls of the source. The calls are words filed in the database; no cut-off is given here.

In experiment [1] the test system is HT-29. In words: Induction of cell cycle arrest in human HT-29 cells assessed as accumulation of cells in G2/M phase at 1 uM incubated for 24 to 72 hrs by RNase/PI staining based flow cytometry analysis. Format: functional. Conditions: time 24-72 hrs. Background: In flow cytometry, cells or beads pass a laser one at a time.
The subject of experiment [2] is HT-29. In words: Antiproliferative activity against combretastatin A-4 resistant human HT-29 cells assessed as inhibition of cell growth incubated for 72 hrs by SRB assay. Format: functional, cell-based. As to conditions: HT-29, 72 h. The gist of the method: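 HT-29 (DMEM Glutamax, 10% FBS) seeded at 1 × 10⁴ cells/well, treated after 24 h with vehicle (1% ethanol v/v) or serial dilutions (eight concentrations) for 72 h; viability measured by sulforhodamine B protocol. Percent viability relative to vehicle control, IC50 from dose–response curves; mean of three experiments in triplicate.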
For orientation: The SRB assay estimates cell density from bound dye.

The test system of experiment [3] is HT-29. Kind of experiment: Induction of cell cycle arrest in human HT-29 cells assessed as accumulation of cells at G2/M phase at 1 uM incubated for 24 hrs by RAase A/PI staining based flow cytometry analysis (reference value: 16%). It is filed as functional.
Experiment [4] deals with HT-29. In words: Induction of cell cycle arrest in human HT-29 cells assessed as accumulation of cells at G0/G1 phase at 1 uM incubated for 24 hrs in presence of 2,3-bis(amino((2aminophenyl)thio)methylene)succinonitrile by RAase A/PI staining based flow cytometry analysis (reference value: 57%). Format: functional.
For experiment [5], the system named is HT-29. In words: Induction of cell cycle arrest in human HT-29 cells assessed as accumulation of cells in sub-G1 phase at 1 uM incubated for 72 hrs by RNase/PI staining based flow cytometry analysis (reference value: 6%). It is filed as functional.
The next experiment has as its system MCF7. In words: Antiproliferative activity against […] human MCF7 cells assessed as inhibition of cell growth incubated for 72 hrs by alamar blue assay. It is filed as functional, cell-based. As to conditions: MCF7, 72 h. The gist of the method: (§1)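 Cells seeded 24 h before treatment (HL-60 4 × 10⁴, MCF-7 5 × 10³ per well), then given medium, vehicle (1% ethanol v/v) or serial dilutions (eight concentrations) for 72 h. Alamar Blue (10% v/v) added for 3–5 h at 37 °C in the dark, fluorescence read at ex 530/em 590 nm. Viability expressed relative to vehicle (100%), IC50 from dose–response curves; three experiments in triplicate.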
Background: Alamar Blue is a resazurin reagent that responds to reducing activity.

Experiment [6] deals with HT-29. Kind of experiment: Induction of cell cycle arrest in human HT-29 cells assessed as accumulation of cells at G0/G1 phase at 1 uM incubated for 24 hrs by RAase A/PI staining based flow cytometry analysis (reference value: 57%). Format: functional.
In experiment [7] the test system is HT-29. Kind of experiment: Induction of cell cycle arrest in human HT-29 cells assessed as accumulation of cells at G2/M phase at 1 uM incubated for 24 hrs in presence of 2,3-bis(amino((2-aminophenyl)thio)methylene)succinonitrile by RAase A/PI staining based flow cytometry analysis (reference value: 16%). It is filed as functional.
Experiment [8] addresses T1, Tubulin (Homo sapiens) (UniProt P68371+Q9H4B7+P0DPH7+P68366+Q13509+Q71U36+P04350+Q3ZCM7+P07437+P68363+Q9BQE3+Q6PEY2+Q13885+Q9BVA1+Q9BUF5). In words: Induction of microtubule disruption in human HT-29 cells assessed as effect on microtubule organization at 1 uM incubated for 16 hrs by immunofluorescence based confocal microscopic analysis. Format: cell-based.
A further experiment has as its system HL-60. Kind of experiment: Antiproliferative activity against […] human HL-60 cells assessed as inhibition of cell growth incubated for 72 hrs by alamar blue assay. It is filed as functional, cell-based. Conditions: HL-60, 72 h. The gist of the method:
as §1

For experiment [9], the target named is T1, Tubulin (Homo sapiens). Kind of experiment: Induction of microtubule disruption in human HT-29 cells assessed as complete loss of microtubule structure incubated for 16 hrs by immunofluorescence based confocal microscopic analysis. It is filed as cell-based. The method, boiled down: (§2)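 Fixed in 4% paraformaldehyde, permeabilised in 0.5% Triton X-100, blocked in 5% BSA, stained with anti-α-tubulin-FITC (DM1A, 1:100, 2 h) and Alexa Fluor 488, DAPI counterstain; confocal imaging, three occasions.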

Experiment [10] relates to HT-29. Kind of experiment: Induction of cell cycle arrest in human HT-29 cells assessed as accumulation of cells in sub-G1 phase at 0.5 uM incubated for 72 hrs by RNase/PI staining based flow cytometry analysis (reference value: 6%). Format: functional. The method, boiled down:
(§3)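 HT-29 treated with vehicle (0.1% ethanol v/v) or compound at 0.5 µM for 24, 48 and 72 h. Adherent plus detached cells collected, fixed overnight in ice-cold 70% ethanol at −20 °C, stained with PI (50 µg/mL) plus RNase A (50 µg/mL) 30 min at 37 °C. 10,000 cells analysed by flow cytometry at 488 nm; sub-G1, G0/G1, G2/M gated on DNA content; mean of three experiments.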

For experiment [11], the system named is HT-29. In words: Induction of cell cycle arrest in human HT-29 cells assessed as reduction in cells in G0 phase at 0.5 uM incubated for 72 hrs by RNase/PI staining based flow cytometry analysis. Format: functional. The method, boiled down: as §3
Experiment [12] has as its system HT-29. Kind of experiment: Induction of cell cycle arrest in human HT-29 cells assessed as accumulation of cells at G2/M phase at 0.5 uM incubated for 72 hrs by RNase/PI staining based flow cytometry analysis relative to control. Format: functional. The method, boiled down: as §3
Experiment [13] relates to HT-29. In words: Induction of cell cycle arrest in human HT-29 cells assessed as reduction in cells in S phase at 0.5 uM incubated for 72 hrs by RNase/PI staining based flow cytometry analysis. Format: functional. The method, boiled down: as §3
The target of experiment [14] is T1, Tubulin (Homo sapiens). Kind of experiment: Induction of microtubule disruption in human HT-29 cells assessed as appearance of multiple micronucleus incubated for 16 hrs by immunofluorescence based confocal microscopic analysis. It is filed as cell-based. The method, boiled down:
as §2

The IC50 is the concentration that inhibits the measured activity by half. In the case of `COc1ccc(C2C(c3ccccc3)C(=O)N2c2cc(OC)c(OC)c(OC)c2)cc1O` (mixture of isomers), the outcome in the experiment on HT-29 [1] and on Tubulin (Homo sapiens) [8] was inactive. Moreover, the IC50 worked out at 430 nM in the experiment on HT-29 [2], 4 nM in the experiment with MCF7 and 2 nM with HL-60. Further, the Activity with HT-29 [3] is recorded as 16%; in the experiment on HT-29 [4], 26%; in the experiment on HT-29 [5] it was 5%; in the experiment with HT-29 [6], 60%; with HT-29 [7] it was 58%.

On to `COc1ccc(C2C(c3ccccc3)C(=O)N2c2cc(OC)c(OC)c(OC)c2)cc1` (mixture of isomers), for which the result on Tubulin (Homo sapiens) [9], in the experiment on HT-29 [11], in the experiment with HT-29 [13] and on Tubulin (Homo sapiens) [14] was Active. The values for the Activity in the experiment with HT-29 [10] and in the experiment with HT-29 [12] were 19% and 50%, respectively. Further, the IC50 is 22 nM in the experiment with HT-29 [2], 15 nM in the experiment with MCF7 and 24 nM in the experiment with HL-60.
